Drawing on ChEMBL document CHEMBL1811920, “Chemical constituents of a marine fungus, Arthrinium sacchari” (J Nat Prod, 2011), this text covers IC50 for 7 compounds.

In one test the test system is HUVEC. Nature of the test: Antiangiogenesis activity in HUVEC assessed as inhibition of VEGF-induced cell proliferation after 72 hrs by MTT assay. It counts as functional, cell-based. The note with it: Homo sapiens. In short, it runs like this:
(§1)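 Cells were purchased primary endothelial cells, maintained at 37 C in 5% CO2: HUVECs in EGM-2 Bulletkit medium and HUAECs in EGM-2MV Bulletkit medium. For the assay, 3 103 cells/well were seeded in culture medium for 3 h, then switched to 1% FBS EBM-2 for 21 h. VEGF (1 nM) and compounds were added for 72 h. Proliferation was read with WST-8 at 450 nm. Ki8751, a VEGFR2 kinase inhibitor, was the positive control.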

A short description of test [1]: Antiangiogenesis activity in HUAEC assessed as inhibition of VEGF-induced cell proliferation after 72 hrs by MTT assay. It counts as functional. The note with it: Homo sapiens. In short, it runs like this: as §1

In the case of `C[C@H]1C/C=C/[C@H]2[C@@H]3O[C@]3(C)[C@@H](C)[C@H]3[C@H](Cc4ccccc4)NC(=O)[C@]32OC(=O)O/C=C/[C@@](C)(O)C1=O` [CYTOCHALASIN E], the values for the IC50 (in the test on HUVEC; in test [1]) were 0.0114 µM and 0.011 µM, respectively.

`Cc1c(O)cc(O)c2c(=O)oc(CO)c(C)c12` [DECARBOXYHYDROXYCITRINONE]: the values for the half-inhibitory concentration (IC50) (in the test on HUVEC; in test [1]) were 7.6 µM and 17.4 µM, respectively.

Take `C=C[C@]1(C)C=C2C(=O)C(O)=C3[C@@](C)(CO)CC[C@@H](O)[C@]3(C)[C@@]2(O)CC1` [LIBERTELLENONE C]: the IC50 worked out at 29.7 µM with HUVEC and 68.7 µM in test [1].

On to `C=C[C@]1(C)C=C2C(=O)C3=C4[C@@](C)(CC[C@@H](O)[C@]4(C)[C@@]2(O)CC1)[C@@H](O)O3` [LIBERTELLENONE E], for which the IC50 stood at 236 µM in the test with HUVEC and 238 µM in test [1].

Regarding `C=C[C@]1(C)C=C2C(=O)C3=C4[C@@](C)(CC[C@@H](O)[C@]4(C)[C@@]2(O)CC1)CO3` [LIBERTELLENONE F], the IC50 came out at 64.1 µM in the test with HUVEC and 97.8 µM in test [1].

Regarding `C=C[C@@]1(C)C=C2C(=O)C(O)=C3[C@](C)(C(=O)O)CC[C@@H]4C[C@]34[C@]2(O)C(=O)C1` [MYROCIN A], the IC50 in the test with HUVEC stood at 11 µM; in test [1], 9.2 µM.

Take `C=C[C@]1(C)C=C2[C@@H](O)[C@@H]3OC(=O)[C@@]4(C)CC[C@H]5C[C@]5([C@@H]34)[C@@]2(O)C(=O)C1` [MYROCIN D]: the half-maximal inhibitory concentration (IC50) is 70.8 µM in the test on HUVEC and 277 µM in test [1].
